Test results as given in ChEMBL document CHEMBL5303300, “EUbOPEN Chemogenomics Library - Multiplex” (2023).
Where “and” joins values, the source holds several entries; their conditions need not be identical. Equal entries are not always repeated.

System: HEK-293T
Experiment: Multiplex assay against HEK293T
Assay type: toxicity, cell-based
Settings: human, number of replicates 2
Procedure, shortened: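 Live cells carried four stains from seeding: Hoechst33342, BioTracker Green Microtubule Cytoskeleton Dye, MitoTracker Red and Annexin V Alexa Fluor 680. They were imaged on a CQ1 microscope at 37°C and 5% CO2 after compound addition. Using CellPathfinder machine-learning gating, cells were split into Hoechst high-intensity objects or normal cells, normal cells into healthy, pyknosed or fragmented nuclei, and pyknosed cells into mitotic or apoptotic; tubulin, mitochondrial-mass and membrane-permeability phenotypes are per cents of healthy-nucleus cells.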

[1] = 12 h, 1 µM, compound concentration 1 uM
[2] = 12 h, 10 µM, compound concentration 10 uM
[3] = 24 h, 1 µM, compound concentration 1 uM
[4] = 24 h, 10 µM, compound concentration 10 uM
[5] = 48 h, 1 µM, compound concentration 1 uM
[6] = 48 h, 10 µM, compound concentration 10 uM

## COc1cc(C(=O)NC2CCN(C)CC2)ccc1Nc1ncc(C(F)(F)F)c(NCc2ccc(C)cc2N(C)S(C)(=O)=O)n1.O=CO.O=CO
[1]
  Population Apoptotic (%): 57% and 71%
  Population Fragmented Nuclei (%): 5% and 6%
  Population Healthy Nuclei (%): 81% and 84%
  Population Hoechst High Intensity Objects (%): 13% and 16%
  Population Membrane Permeable-Phenotype (%): 4% and 0%
  Population Mitochondria Different-Phenotype (%): 50% and 59%
  Population Mitotic Cells (%): 42% and 28%
  Population Normal (%): 86% and 83%
  Population Pyknosed Nuclei (%): 13% and 9%
  Population Tubulin-Different-Phenotype (%): 89% and 95%
  Total Cell Count: 378 and 461
[2]
  Population Apoptotic (%): 86% and 89%
  Population Fragmented Nuclei (%): 7% and 6%
  Population Healthy Nuclei (%): 45% and 62%
  Population Hoechst High Intensity Objects (%): 23%
  Population Membrane Permeable-Phenotype (%): 6% and 0%
  Population Mitochondria Different-Phenotype (%): 74% and 85%
  Population Mitotic Cells (%): 13% and 10%
  Population Normal (%): 76%
  Population Pyknosed Nuclei (%): 47% and 31%
  Population Tubulin-Different-Phenotype (%): 87% and 92%
  Total Cell Count: 288 and 266
[3]
  Population Apoptotic (%): 73% and 60%
  Population Fragmented Nuclei (%): 9% and 10%
  Population Healthy Nuclei (%): 83% and 80%
  Population Hoechst High Intensity Objects (%): 12%
  Population Membrane Permeable-Phenotype (%): 5% and 1%
  Population Mitochondria Different-Phenotype (%): 17%
  Population Mitotic Cells (%): 26% and 40%
  Population Normal (%): 87%
  Population Pyknosed Nuclei (%): 7% and 8%
  Population Tubulin-Different-Phenotype (%): 70% and 79%
  Total Cell Count: 658 and 751
[4]
  Population Apoptotic (%): 84% and 81%
  Population Fragmented Nuclei (%): 8% and 3%
  Population Healthy Nuclei (%): 35% and 51%
  Population Hoechst High Intensity Objects (%): 22% and 23%
  Population Membrane Permeable-Phenotype (%): 7% and 5%
  Population Mitochondria Different-Phenotype (%): 71% and 68%
  Population Mitotic Cells (%): 15% and 18%
  Population Normal (%): 77% and 76%
  Population Pyknosed Nuclei (%): 55% and 44%
  Population Tubulin-Different-Phenotype (%): 86% and 95%
  Total Cell Count: 363 and 344
[5]
  Population Apoptotic (%): 41% and 21%
  Population Fragmented Nuclei (%): 15% and 16%
  Population Healthy Nuclei (%): 81% and 79%
  Population Hoechst High Intensity Objects (%): 16% and 14%
  Population Membrane Permeable-Phenotype (%): 1% and 3%
  Population Mitochondria Different-Phenotype (%): 3% and 1%
  Population Mitotic Cells (%): 58% and 78%
  Population Normal (%): 83% and 85%
  Population Pyknosed Nuclei (%): 3%
  Population Tubulin-Different-Phenotype (%): 51% and 37%
  Total Cell Count: 1721 and 1697
[6]
  Population Apoptotic (%): 82% and 77%
  Population Fragmented Nuclei (%): 8% and 4%
  Population Healthy Nuclei (%): 22% and 25%
  Population Hoechst High Intensity Objects (%): 25% and 22%
  Population Membrane Permeable-Phenotype (%): 4% and 2%
  Population Mitochondria Different-Phenotype (%): 55% and 76%
  Population Mitotic Cells (%): 17% and 22%
  Population Normal (%): 74% and 77%
  Population Pyknosed Nuclei (%): 68% and 69%
  Population Tubulin-Different-Phenotype (%): 93% and 95%
  Total Cell Count: 374 and 336

## Cc1ccc(C(=O)Nc2cc(N3CCN(C)CC3)cc(C(F)(F)F)c2)cc1-n1cc(-c2cnn(C)c2C)nn1.Cl
[1]
  Population Apoptotic (%): 57% and 65%
  Population Fragmented Nuclei (%): 4% and 5%
  Population Healthy Nuclei (%): 73% and 76%
  Population Hoechst High Intensity Objects (%): 11% and 9%
  Population Membrane Permeable-Phenotype (%): 5% and 4%
  Population Mitochondria Different-Phenotype (%): 26% and 20%
  Population Mitotic Cells (%): 42% and 35%
  Population Normal (%): 88% and 90%
  Population Pyknosed Nuclei (%): 22% and 17%
  Population Tubulin-Different-Phenotype (%): 74% and 71%
  Total Cell Count: 510 and 505
[2]
  Population Apoptotic (%): 61% and 68%
  Population Fragmented Nuclei (%): 2% and 3%
  Population Healthy Nuclei (%): 81% and 82%
  Population Hoechst High Intensity Objects (%): 4% and 5%
  Population Membrane Permeable-Phenotype (%): 8% and 12%
  Population Mitochondria Different-Phenotype (%): 25% and 17%
  Population Mitotic Cells (%): 38% and 31%
  Population Normal (%): 95% and 94%
  Population Pyknosed Nuclei (%): 16% and 14%
  Population Tubulin-Different-Phenotype (%): 88% and 86%
  Total Cell Count: 680 and 697
[3]
  Population Apoptotic (%): 70% and 51%
  Population Fragmented Nuclei (%): 8% and 10%
  Population Healthy Nuclei (%): 77% and 76%
  Population Hoechst High Intensity Objects (%): 10%
  Population Membrane Permeable-Phenotype (%): 3% and 2%
  Population Mitochondria Different-Phenotype (%): 16% and 9%
  Population Mitotic Cells (%): 29% and 48%
  Population Normal (%): 89%
  Population Pyknosed Nuclei (%): 14% and 12%
  Population Tubulin-Different-Phenotype (%): 57% and 53%
  Total Cell Count: 759 and 691
[4]
  Population Apoptotic (%): 56% and 59%
  Population Fragmented Nuclei (%): 2% and 4%
  Population Healthy Nuclei (%): 83%
  Population Hoechst High Intensity Objects (%): 6% and 9%
  Population Membrane Permeable-Phenotype (%): 8% and 11%
  Population Mitochondria Different-Phenotype (%): 25% and 22%
  Population Mitotic Cells (%): 43% and 40%
  Population Normal (%): 93% and 90%
  Population Pyknosed Nuclei (%): 13% and 12%
  Population Tubulin-Different-Phenotype (%): 88% and 85%
  Total Cell Count: 748 and 730
[5]
  Population Apoptotic (%): 35% and 32%
  Population Fragmented Nuclei (%): 13% and 11%
  Population Healthy Nuclei (%): 81% and 84%
  Population Hoechst High Intensity Objects (%): 10%
  Population Membrane Permeable-Phenotype (%): 9% and 6%
  Population Mitochondria Different-Phenotype (%): 1%
  Population Mitotic Cells (%): 64% and 67%
  Population Normal (%): 89%
  Population Pyknosed Nuclei (%): 5% and 4%
  Population Tubulin-Different-Phenotype (%): 23% and 35%
  Total Cell Count: 1722 and 1279
[6]
  Population Apoptotic (%): 37% and 52%
  Population Fragmented Nuclei (%): 8%
  Population Healthy Nuclei (%): 83% and 86%
  Population Hoechst High Intensity Objects (%): 5% and 8%
  Population Membrane Permeable-Phenotype (%): 15% and 14%
  Population Mitochondria Different-Phenotype (%): 8%
  Population Mitotic Cells (%): 62% and 47%
  Population Normal (%): 94% and 91%
  Population Pyknosed Nuclei (%): 7% and 5%
  Population Tubulin-Different-Phenotype (%): 79%
  Total Cell Count: 1207 and 1093

## CCNc1ccc(-c2nn(-c3ccccc3C)c3c2C(C)Cc2nc(NC(=O)OC)sc2-3)cn1.O=C(O)C(F)(F)F (stereo not drawn)
[1]
  Population Apoptotic (%): 69% and 60%
  Population Fragmented Nuclei (%): 4% and 5%
  Population Healthy Nuclei (%): 86% and 81%
  Population Hoechst High Intensity Objects (%): 11% and 12%
  Population Membrane Permeable-Phenotype (%): 2%
  Population Mitochondria Different-Phenotype (%): 45% and 38%
  Population Mitotic Cells (%): 30% and 39%
  Population Normal (%): 88% and 87%
  Population Pyknosed Nuclei (%): 8% and 13%
  Population Tubulin-Different-Phenotype (%): 74% and 65%
  Total Cell Count: 430 and 487
[2]
  Population Apoptotic (%): 73% and 72%
  Population Fragmented Nuclei (%): 3% and 4%
  Population Healthy Nuclei (%): 85% and 79%
  Population Hoechst High Intensity Objects (%): 10%
  Population Membrane Permeable-Phenotype (%): 3%
  Population Mitochondria Different-Phenotype (%): 74% and 79%
  Population Mitotic Cells (%): 26% and 27%
  Population Normal (%): 89%
  Population Pyknosed Nuclei (%): 10% and 16%
  Population Tubulin-Different-Phenotype (%): 94% and 96%
  Total Cell Count: 308 and 225
[3]
  Population Apoptotic (%): 58% and 82%
  Population Fragmented Nuclei (%): 5%
  Population Healthy Nuclei (%): 82% and 81%
  Population Hoechst High Intensity Objects (%): 26% and 16%
  Population Membrane Permeable-Phenotype (%): 0%
  Population Mitochondria Different-Phenotype (%): 44% and 63%
  Population Mitotic Cells (%): 41% and 17%
  Population Normal (%): 73% and 83%
  Population Pyknosed Nuclei (%): 11% and 12%
  Population Tubulin-Different-Phenotype (%): 72% and 85%
  Total Cell Count: 409 and 322
[4]
  Population Apoptotic (%): 54% and 66%
  Population Fragmented Nuclei (%): 6% and 5%
  Population Healthy Nuclei (%): 76% and 74%
  Population Hoechst High Intensity Objects (%): 13% and 16%
  Population Membrane Permeable-Phenotype (%): 1%
  Population Mitochondria Different-Phenotype (%): 86% and 85%
  Population Mitotic Cells (%): 45% and 33%
  Population Normal (%): 86% and 83%
  Population Pyknosed Nuclei (%): 16% and 19%
  Population Tubulin-Different-Phenotype (%): 89% and 95%
  Total Cell Count: 234 and 199
[5]
  Population Apoptotic (%): 75% and 85%
  Population Fragmented Nuclei (%): 11%
  Population Healthy Nuclei (%): 69% and 74%
  Population Hoechst High Intensity Objects (%): 28% and 29%
  Population Membrane Permeable-Phenotype (%): 0%
  Population Mitochondria Different-Phenotype (%): 43% and 50%
  Population Mitotic Cells (%): 24% and 14%
  Population Normal (%): 71% and 70%
  Population Pyknosed Nuclei (%): 19% and 14%
  Population Tubulin-Different-Phenotype (%): 75% and 80%
  Total Cell Count: 418 and 399
[6]
  Population Apoptotic (%): 73% and 66%
  Population Fragmented Nuclei (%): 5% and 3%
  Population Healthy Nuclei (%): 86% and 81%
  Population Hoechst High Intensity Objects (%): 19% and 13%
  Population Membrane Permeable-Phenotype (%): 2% and 1%
  Population Mitochondria Different-Phenotype (%): 83% and 80%
  Population Mitotic Cells (%): 26% and 33%
  Population Normal (%): 80% and 86%
  Population Pyknosed Nuclei (%): 7% and 15%
  Population Tubulin-Different-Phenotype (%): 89% and 93%
  Total Cell Count: 239 and 207
